ChEMBL document CHEMBL4052818, “Design, Synthesis, and Biological Assessment of Biased Allosteric Modulation of the Urotensin II Receptor Using Achiral 1,3,4-Benzotriazepin-2-one Turn Mimics” (J Med Chem, 2017)
Calls of active or inactive are those of the source. The rule behind the calls is not given here.

Assays:
[1] = biological target: T1, Urotensin-2 receptor (Rattus norvegicus) (UniProt P49684); experiment: Allosteric modulation of urotensin-2 receptor in Sprague-Dawley rat thoracic aorta assessed as change in human urotensin-2-mediated aortic ring contraction by measuring urotensin-2 Emax at 10^-5M preincubated for 15 mins followed by urotensin-2 addition relative to KCl (reference value: 103 +/- 2%)
T1 sequence (whole entry): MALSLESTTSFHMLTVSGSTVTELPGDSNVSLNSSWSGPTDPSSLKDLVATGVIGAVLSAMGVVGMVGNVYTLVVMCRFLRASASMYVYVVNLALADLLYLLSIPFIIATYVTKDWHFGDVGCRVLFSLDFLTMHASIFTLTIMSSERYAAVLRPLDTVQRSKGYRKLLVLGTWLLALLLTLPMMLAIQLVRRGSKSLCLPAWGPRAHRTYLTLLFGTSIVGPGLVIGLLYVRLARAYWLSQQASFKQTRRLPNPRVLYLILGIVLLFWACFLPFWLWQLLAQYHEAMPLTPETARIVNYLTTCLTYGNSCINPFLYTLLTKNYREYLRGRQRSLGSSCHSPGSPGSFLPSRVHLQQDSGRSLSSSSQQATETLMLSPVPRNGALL

[2] = biological target: T1, Urotensin-2 receptor (Rattus norvegicus); experiment: Allosteric modulation of urotensin-2 receptor in Sprague-Dawley rat thoracic aorta assessed as change in URP-mediated aortic ring contraction by measuring URP Emax at 10^-5M preincubated for 15 mins followed by URP addition relative to KCl (reference value: 118 +/- 2%)
[3] = biological target: T1, Urotensin-2 receptor (Rattus norvegicus); experiment: Agonist activity at urotensin-2 receptor in Sprague-Dawley rat thoracic aorta assessed as induction of aortic ring contraction at 10^-5 M incubated for 15 mins
Summary of the method: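 Endothelium-denuded 4 mm thoracic aortic rings from adult male rats (250–300 g) were held in organ baths of oxygenated Krebs–Henseleit. A 40 mM KCl contraction served as the initial control. Each analogue was added alone at 10−5 M, and the contraction was expressed as % of the KCl response.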

[4] = biological target: T2, Urotensin-2 receptor (Homo sapiens) (UniProt Q9UKP6); experiment: Agonist activity at human urotensin-2 receptor expressed in HEK293 cells assessed as Gq activation at 10^-5 M […] by BRET assay; assay type: cell-based
T2 sequence (whole entry): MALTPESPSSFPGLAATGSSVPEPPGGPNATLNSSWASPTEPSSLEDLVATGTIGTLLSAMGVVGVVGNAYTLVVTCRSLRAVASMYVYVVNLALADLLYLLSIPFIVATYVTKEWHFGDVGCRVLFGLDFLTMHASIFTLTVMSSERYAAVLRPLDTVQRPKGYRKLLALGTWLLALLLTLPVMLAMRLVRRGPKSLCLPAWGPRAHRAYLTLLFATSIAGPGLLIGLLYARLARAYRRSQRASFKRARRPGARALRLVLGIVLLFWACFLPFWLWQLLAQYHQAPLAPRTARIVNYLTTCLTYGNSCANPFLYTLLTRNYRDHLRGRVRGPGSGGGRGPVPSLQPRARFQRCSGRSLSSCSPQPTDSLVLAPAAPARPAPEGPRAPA
Summary of the method: (§1)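 HEK293-UT cells were transfected with a polycistronic BRET biosensor, 2.5 μg for Gq or 0.5 μg for G12, and grown about 40 h. They were then held 2 h in PBS with 0.1% glucose. The analogue (10−5 M) was added alone with coelenterazine 400A. The GFP10/RlucII ratio (515/410 nm) was read over 5 min and normalized to hUII or URP at 10−5 M.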

[5] = biological target: T2, Urotensin-2 receptor (Homo sapiens); experiment: Agonist activity at human urotensin-2 receptor expressed in HEK293 cells assessed as G12 activation at 10^-5 M […] by BRET assay; assay type: cell-based; summary of the method: as §1
[6] = biological target: T2, Urotensin-2 receptor (Homo sapiens); experiment: Allosteric modulation of human urotensin-2 receptor expressed in HEK293 cells assessed as change in human urotensin-2-induced Gq activation by measuring urotensin-2 Emax at 10^-5 M preincubated for 30 mins followed by urotensin-2 addition by BRET assay (reference value: 100 +/- 3%); assay type: cell-based
[7] = biological target: T2, Urotensin-2 receptor (Homo sapiens); experiment: Allosteric modulation of human urotensin-2 receptor expressed in HEK293 cells assessed as change in URP-induced Gq activation by measuring URP Emax at 10^-5 M preincubated for 30 mins followed by URP addition by BRET assay (reference value: 100 +/- 3%); assay type: cell-based
[8] = biological target: T2, Urotensin-2 receptor (Homo sapiens); experiment: Allosteric modulation of human urotensin-2 receptor expressed in HEK293 cells assessed as change in human urotensin-2-induced G12 activation by measuring urotensin-2 Emax at 10^-5 M preincubated for 30 mins followed by urotensin-2 addition by BRET assay (reference value: 100 +/- 6%); assay type: cell-based
[9] = biological target: T2, Urotensin-2 receptor (Homo sapiens); experiment: Allosteric modulation of human urotensin-2 receptor expressed in HEK293 cells assessed as change in URP-induced G12 activation by measuring URP Emax at 10^-5 M preincubated for 30 mins followed by URP addition by BRET assay (reference value: 100 +/- 7%); assay type: cell-based
[10] = biological target: T1, Urotensin-2 receptor (Rattus norvegicus); experiment: Allosteric modulation of urotensin-2 receptor in Sprague-Dawley rat thoracic aorta assessed as change in human urotensin-2-mediated aortic ring contraction by measuring urotensin-2 Emax at 1 uM preincubated for 15 mins followed by urotensin-2 addition relative to KCl (reference value: 103 +/- 2%)
[11] = biological target: T1, Urotensin-2 receptor (Rattus norvegicus); experiment: Allosteric modulation of urotensin-2 receptor in Sprague-Dawley rat thoracic aorta assessed as change in URP-mediated aortic ring contraction by measuring URP Emax at 1 uM preincubated for 15 mins followed by URP addition relative to KCl (reference value: 118 +/- 2%)

Row | SMILES | Emax [1] [%] | Emax [2] [%] | Activity [3] [%] | Activity [4] | Activity [5] | Emax [6] [%] | Emax [7] [%] | Emax [8] [%] | Emax [9] [%] | Emax [10] [%] | Emax [11] [%]
1 | COc1ccc(/C=C/C2=NN(CCCCN)C(=O)N(Cc3ccc4ccccc4c3)c3ccccc32)cc1 | 108 | 110 | < 8 |  |  |  |  |  |  |  | 
2 | COc1ccc(/C=C/C2=NN(CCCN)C(=O)N(Cc3ccc4ccccc4c3)c3ccccc32)cc1 | 76 | 120 | < 8 |  |  |  |  |  |  |  | 
3 | CNCCCCN1N=C(CCc2nc3ccccc3s2)c2ccccc2N(Cc2cccc3ccccc23)C1=O | 99 | 99 | < 8 |  |  |  |  |  |  |  | 
4 | NCCCCN1N=C(CCc2nc3ccccc3s2)c2ccccc2N(Cc2ccc3ccccc3c2)C1=O | 73 | 111 | < 8 |  |  |  |  |  |  |  | 
5 | COc1ccc(CCC2=NN(CCCN)C(=O)N(Cc3ccc(-c4ccccc4)cc3)c3ccccc32)cc1 | 59 | 47 | < 8 |  |  |  |  |  |  |  | 
6 | NCCCCN1N=C(/C=C/c2ccc(O)cc2)c2ccccc2N(Cc2ccc3ccccc3c2)C1=O | 55 | 114 | < 8 |  |  |  |  |  |  |  | 
7 | NCCCN1N=C(CCc2ccc(O)cc2)c2ccccc2N(Cc2ccc(-c3ccccc3)cc2)C1=O | 95 | 90 | < 8 |  |  |  |  |  |  |  | 
8 | COc1ccc(CCC2=NN(CCCCN)C(=O)N(Cc3ccc(-c4ccccc4)cc3)c3ccccc32)cc1 | 82 | 84 | < 8 |  |  |  |  |  |  |  | 
9 | NCCCCN1N=C(/C=C/c2ccc(O)cc2)c2ccccc2N(Cc2ccc(-c3ccccc3)cc2)C1=O | 48 | 118 | < 8 | inactive | inactive | 92 | 92 | 103 | 72 |  | 
10 | NCCCN1N=C(CCc2nc3ccccc3s2)c2ccccc2N(Cc2cccc3ccccc23)C1=O | 100 | 101 | < 8 |  |  |  |  |  |  |  | 
11 | CNCCCN1N=C(CCc2nc3ccccc3s2)c2ccccc2N(Cc2ccc(-c3ccccc3)cc2)C1=O | 76 | 110 | < 8 |  |  |  |  |  |  |  | 
12 | CC(C)[C@H](NC(=O)[C@@H]1CSSC[C@H](NC(=O)[C@H](C)N)C(=O)N[C@@H](Cc2ccccc2)C(=O)N[C@@H](Cc2ccc(-c3ccccc3)cc2)C(=O)N[C@@H](CCCCN)C(=O)N[C@@H](Cc2ccc(O)cc2)C(=O)N1)C(=O)O |  |  |  |  |  |  |  |  |  | 61 | 102
13 | COc1ccc(CCC2=NN(CCCCN)C(=O)N(Cc3ccc4ccccc4c3)c3ccccc32)cc1 | 55 | 72 | < 8 |  |  |  |  |  |  |  | 
14 | NCCCN1N=C(CCc2nc3ccccc3s2)c2ccccc2N(Cc2ccc3ccccc3c2)C1=O | 45 | 117 | < 8 | inactive | inactive | 87 | 82 | 96 | 115 |  | 
15 | NCCCN1N=C(/C=C/c2ccc(O)cc2)c2ccccc2N(Cc2ccc(-c3ccccc3)cc2)C1=O | 51 | 115 | < 8 |  |  |  |  |  |  |  | 
16 | CNCCCCN1N=C(CCc2nc3ccccc3s2)c2ccccc2N(Cc2ccc3ccccc3c2)C1=O | 87 | 114 | < 8 |  |  |  |  |  |  |  | 
17 | NCCCN1N=C(CCc2ccc(O)cc2)c2ccccc2N(Cc2ccc3ccccc3c2)C1=O | 107 | 96 | < 8 |  |  |  |  |  |  |  | 
18 | COc1ccc(/C=C/C2=NN(CCCN)C(=O)N(Cc3ccc(-c4ccccc4)cc3)c3ccccc32)cc1 | 106 | 194 | < 8 |  |  |  |  |  |  |  | 

Results, then the compound that gave them:

Row | Emax [1] [%] | Emax [2] [%] | Activity [3] [%] | Activity [4] | Activity [5] | Emax [6] [%] | Emax [7] [%] | Emax [8] [%] | Emax [9] [%] | Emax [10] [%] | Emax [11] [%] | SMILES
19 | 68 | 112 | < 8 |  |  |  |  |  |  |  |  | NCCCCN1N=C(CCc2nc3ccccc3s2)c2ccccc2N(Cc2ccc(-c3ccccc3)cc2)C1=O
20 | 98 | 75 | < 8 | inactive | inactive | 83 | 78 | 98 | 90 |  |  | NCCCCN1N=C(CCc2ccc(O)cc2)c2ccccc2N(Cc2ccc3ccccc3c2)C1=O
21 | 55 | 41 | < 8 |  |  |  |  |  |  |  |  | COc1ccc(CCC2=NN(CCCN)C(=O)N(Cc3ccc4ccccc4c3)c3ccccc32)cc1
22 | 118 | 86 | < 8 |  |  |  |  |  |  |  |  | NCCCCN1N=C(CCc2ccc(O)cc2)c2ccccc2N(Cc2ccc(-c3ccccc3)cc2)C1=O
23 | 90 | 91 | < 8 |  |  |  |  |  |  |  |  | CNCCCCN1N=C(CCc2nc3ccccc3s2)c2ccccc2N(Cc2ccc(-c3ccccc3)cc2)C1=O
24 | 75 | 99 | < 8 |  |  |  |  |  |  |  |  | NCCCN1N=C(CCc2nc3ccccc3s2)c2ccccc2N(Cc2ccc(-c3ccccc3)cc2)C1=O
25 | 100 | 124 | < 8 |  |  |  |  |  |  |  |  | NCCCCN1N=C(CCc2nc3ccccc3s2)c2ccccc2N(Cc2cccc3ccccc23)C1=O
26 | 83 | 284 | < 8 | inactive | inactive | 80 | 83 | 96 | 106 |  |  | COc1ccc(/C=C/C2=NN(CCCCN)C(=O)N(Cc3ccc(-c4ccccc4)cc3)c3ccccc32)cc1
27 | 59 | 111 | < 8 |  |  |  |  |  |  |  |  | NCCCN1N=C(/C=C/c2ccc(O)cc2)c2ccccc2N(Cc2ccc3ccccc3c2)C1=O
